# Measurements reported in ChEMBL document CHEMBL4190234, “Design, synthesis and anticancer activity of new monastrol analogues bearing 1,3,4-oxadiazole moiety” (Eur J Med Chem, 2017).
# Key:
# Format in all cases: functional
# SNB-75 = assay: Growth inhibition of human SNB75 cells at 10 uM incubated for 48 hrs by sulforhodamine B assay relative to control; conditions: SNB-75, 48 h, read-out: GI
# Method in brief: (§1)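 NCI single-dose screen: cells grown in RPMI 1640 with 5% FBS and 2 mM L-glutamine, plated at 5,000–40,000 cells/well and preincubated 24 h at 37 °C, 5% CO2. Compounds taken from DMSO stock and tested at final 10 µM for 48 h. Cells fixed with TCA, stained with 0.4% SRB, absorbance read at 515 nm. Percentage growth calculated against untreated controls; controls held DMSO at the same dilution.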
# PC-3 = assay: Growth inhibition of human PC3 cells at 10 uM incubated for 48 hrs by sulforhodamine B assay relative to control; conditions: PC-3, 48 h, read-out: GI
# Method in brief: (§2)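 Single-dose screen at 10 μM final: cells in RPMI 1640, 5% FBS, 2 mM L-glutamine, plated 5,000–40,000/well, preincubated 24 h at 37°C, 5% CO2; drug 48 h; adherent cells fixed with 10% TCA, suspension cells with 16% TCA; SRB stain, absorbance 515 nm; percentage growth versus untreated control, with time-zero plates.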
# SK-MEL-5 = assay: Growth inhibition of human SK-MEL-5 cells at 10 uM incubated for 48 hrs by sulforhodamine B assay relative to control; conditions: SK-MEL-5, 48 h, read-out: GI; method in brief: as §1
# LOX IMVI = assay: Growth inhibition of human LOXIMVI cells at 10 uM incubated for 48 hrs by sulforhodamine B assay relative to control; conditions: read-out: GI; method in brief: as §2
# TK-10 = assay: Growth inhibition of human TK10 cells at 10 uM incubated for 48 hrs by sulforhodamine B assay relative to control; conditions: TK-10, 48 h, read-out: GI; method in brief: as §1
# MDA-MB-468 = assay: Growth inhibition of human MDA-MB-468 cells at 10 uM incubated for 48 hrs by sulforhodamine B assay relative to control; conditions: MDA-MB-468, 48 h, read-out: GI; method in brief: as §2
# SK-MEL-2 = assay: Growth inhibition of human SK-MEL-2 cells at 10 uM incubated for 48 hrs by sulforhodamine B assay relative to control; conditions: SK-MEL-2, 48 h, read-out: GI; method in brief: as §1
# U-251 = assay: Growth inhibition of human U251 cells at 10 uM incubated for 48 hrs by sulforhodamine B assay relative to control; conditions: U-251, 48 h, read-out: GI; method in brief: as §1
# DU-145 = assay: Growth inhibition of human DU145 cells at 10 uM incubated for 48 hrs by sulforhodamine B assay relative to control; conditions: DU-145, 48 h, read-out: GI; method in brief: as §2
# NCI-H460 = assay: Growth inhibition of human NCI-H460 cells at 10 uM incubated for 48 hrs by sulforhodamine B assay relative to control; conditions: NCI-H460, 48 h, read-out: GI; method in brief: as §2
# MDA-MB-435 = assay: Growth inhibition of human MDA-MB-435 cells at 10 uM incubated for 48 hrs by sulforhodamine B assay relative to control; conditions: MDA-MB-435, 48 h, read-out: GI; method in brief: as §2
# UACC-62 = assay: Growth inhibition of human UACC62 cells at 10 uM incubated for 48 hrs by sulforhodamine B assay relative to control; conditions: UACC-62, 48 h, read-out: GI; method in brief: as §1
# HCT-116 = assay: Growth inhibition of human HCT116 cells at 10 uM incubated for 48 hrs by sulforhodamine B assay relative to control; conditions: HCT-116, 48 h, read-out: GI; method in brief: as §2
# SR = assay: Growth inhibition of human SR cells at 10 uM incubated for 48 hrs by sulforhodamine B assay relative to control; conditions: read-out: GI; method in brief: as §1
# KM12 = assay: Growth inhibition of human KM12 cells at 10 uM incubated for 48 hrs by sulforhodamine B assay relative to control; conditions: KM12, 48 h, read-out: GI; method in brief: as §2
# RPMI-8226 = assay: Growth inhibition of human RPMI8226 cells at 10 uM incubated for 48 hrs by sulforhodamine B assay relative to control; conditions: RPMI-8226, 48 h, read-out: GI; method in brief: as §2
# SNB-19 = assay: Growth inhibition of human SNB19 cells at 10 uM incubated for 48 hrs by sulforhodamine B assay relative to control; conditions: SNB-19, 48 h, read-out: GI; method in brief: as §1
# HCC 2998 = assay: Growth inhibition of human HCC2998 cells at 10 uM incubated for 48 hrs by sulforhodamine B assay relative to control; conditions: HCC 2998, 48 h, read-out: GI; method in brief: as §2
# NCI/ADR-RES = assay: Growth inhibition of human NCI/ADR-RES cells at 10 uM incubated for 48 hrs by sulforhodamine B assay relative to control; conditions: read-out: GI; method in brief: as §2
# COLO 205 = assay: Growth inhibition of human COLO205 cells at 10 uM incubated for 48 hrs by sulforhodamine B assay relative to control; conditions: COLO 205, 48 h, read-out: GI; method in brief: as §2
# UACC-257 = assay: Growth inhibition of human UACC257 cells at 10 uM incubated for 48 hrs by sulforhodamine B assay relative to control; conditions: UACC-257, 48 h, read-out: GI; method in brief: as §1
# HOP-62 = assay: Growth inhibition of human HOP62 cells at 10 uM incubated for 48 hrs by sulforhodamine B assay relative to control; conditions: HOP-62, 48 h, read-out: GI; method in brief: as §2
# A498 = assay: Growth inhibition of human A498 cells at 10 uM incubated for 48 hrs by sulforhodamine B assay relative to control; conditions: A498, 48 h, read-out: GI; method in brief: as §2
# 786-0 = assay: Growth inhibition of human 786-0 cells at 10 uM incubated for 48 hrs by sulforhodamine B assay relative to control; conditions: 786-0, 48 h, read-out: GI; method in brief: as §2
# K562 = assay: Growth inhibition of human K562 cells at 10 uM incubated for 48 hrs by sulforhodamine B assay relative to control; conditions: K562, 48 h, read-out: GI; method in brief: as §2
# MDA-MB-231 = assay: Growth inhibition of human MDA-MB-231 cells at 10 uM incubated for 48 hrs by sulforhodamine B assay relative to control; conditions: MDA-MB-231, 48 h, read-out: GI; method in brief: as §2
# OVCAR-5 = assay: Growth inhibition of human OVCAR5 cells at 10 uM incubated for 48 hrs by sulforhodamine B assay relative to control; conditions: OVCAR-5, 48 h, read-out: GI; method in brief: as §2
# Hs-578T = assay: Growth inhibition of human Hs 578T cells at 10 uM incubated for 48 hrs by sulforhodamine B assay relative to control; conditions: read-out: GI; method in brief: as §2
# Malme-3M = assay: Growth inhibition of human MALME-3M cells at 10 uM incubated for 48 hrs by sulforhodamine B assay relative to control; conditions: read-out: GI; method in brief: as §2
# CAKI-1 = assay: Growth inhibition of human Caki1 cells at 10 uM incubated for 48 hrs by sulforhodamine B assay relative to control; conditions: CAKI-1, 48 h, read-out: GI; method in brief: as §2
# OVCAR-4 = assay: Growth inhibition of human OVCAR4 cells at 10 uM incubated for 48 hrs by sulforhodamine B assay relative to control; conditions: OVCAR-4, 48 h, read-out: GI; method in brief: as §2
# MCF7 = assay: Growth inhibition of human MCF7 cells at 10 uM incubated for 48 hrs by sulforhodamine B assay relative to control; conditions: MCF7, 48 h, read-out: GI; method in brief: as §2
Compound,inhibition of growth at 10 µM (SNB-75) [%],inhibition of growth at 10 µM (PC-3) [%],inhibition of growth at 10 µM (SK-MEL-5) [%],inhibition of growth at 10 µM (LOX IMVI) [%],inhibition of growth at 10 µM (TK-10) [%],inhibition of growth at 10 µM (MDA-MB-468) [%],inhibition of growth at 10 µM (SK-MEL-2) [%],inhibition of growth at 10 µM (U-251) [%],inhibition of growth at 10 µM (DU-145) [%],inhibition of growth at 10 µM (NCI-H460) [%],inhibition of growth at 10 µM (MDA-MB-435) [%],inhibition of growth at 10 µM (UACC-62) [%],inhibition of growth at 10 µM (HCT-116) [%],inhibition of growth at 10 µM (SR) [%],inhibition of growth at 10 µM (KM12) [%],inhibition of growth at 10 µM (RPMI-8226) [%],inhibition of growth at 10 µM (SNB-19) [%],inhibition of growth at 10 µM (HCC 2998) [%],inhibition of growth at 10 µM (NCI/ADR-RES) [%],inhibition of growth at 10 µM (COLO 205) [%],other results
CCOC(=O)C1=C(C)NC(SCc2nnc(-c3ccc(OC)cc3)o2)=NC1c1ccc(F)cc1 (centres undefined),17.5,12.5,< 10,< 10,< 10,< 10,< 10,< 10,< 10,< 10,< 10,< 10,< 10,15.9,< 10,< 10,11.4,< 10,< 10,< 10,inhibition of growth at 10 µM (UACC-257): 11.8%; inhibition of growth at 10 µM (HOP-62): 12%; inhibition of growth at 10 µM (A498): < 10%; inhibition of growth at 10 µM (786-0): < 10%; inhibition of growth at 10 µM (K562): < 10%; inhibition of growth at 10 µM (MDA-MB-231): < 10%; inhibition of growth at 10 µM (OVCAR-5): < 10%; inhibition of growth at 10 µM (Hs-578T): < 10%; inhibition of growth at 10 µM (Malme-3M): < 10%; inhibition of growth at 10 µM (CAKI-1): 24.9%; inhibition of growth at 10 µM (OVCAR-4): < 10%; inhibition of growth at 10 µM (MCF7): < 10%
CCOC(=O)C1=C(C)NC(SCc2nnc(-c3ccc(Cl)cc3)o2)=NC1c1cccc(Cl)c1 (centres undefined),16.8,39.2,< 10,17.7,30.3,< 10,39.9,< 10,13.5,< 10,< 10,26.6,56.5,16.4,16,46.4,10.4,10.3,21.3,29.6,inhibition of growth at 10 µM (UACC-257): 22.2%; inhibition of growth at 10 µM (HOP-62): 25.1%; inhibition of growth at 10 µM (A498): < 10%; inhibition of growth at 10 µM (786-0): 43%; inhibition of growth at 10 µM (K562): 27.5%; inhibition of growth at 10 µM (MDA-MB-231): 18.9%; inhibition of growth at 10 µM (OVCAR-5): 10.5%; inhibition of growth at 10 µM (Hs-578T): < 10%; inhibition of growth at 10 µM (Malme-3M): < 10%; inhibition of growth at 10 µM (CAKI-1): 35.1%; inhibition of growth at 10 µM (OVCAR-4): 16.9%; inhibition of growth at 10 µM (MCF7): 32%
